Measured values collected from several papers.
pEC50, pIC50: −log10 of the molar value.
Observed: cell growth or viability

Cc1nc(NC(=O)N2CCC[C@H]2C(N)=O)sc1-c1ccnc(C(C)(C)C(F)(F)F)c1 gave a pEC50 of 5.68 (MKN-1; ATP luminescence; 5 days).
NCCCC(=O)Nc1ccccc1/N=c1\cc(-c2ccc3c(c2)OCO3)oc2ccccc12 has an inhibition of 1.32% (NCI-H1975; CCK-8; 1 µM).
CCCCCCCCCCCCCCCCCCOc1ccccc1CC(=O)OCC[N+]1(C)CCOCC1 gave an inhibition of 20.2% (NCI-H322M; SRB; 10 µM).
With NCC(=O)Nc1ccccc1/N=c1\cc(-c2ccc3c(c2)OCCO3)oc2ccccc12 the inhibition was 0.57% (NCI-H1975; CCK-8; 1 µM).
CCCCNC(=O)Nc1nc2cc(-c3ccc4ncn(Cc5ccccc5)c(=O)c4c3)ccc2s1 has a pIC50 of 5.12 (NCI-H1975; MTT; 72 h).
The inhibition of CCCCCCCCCCCCCCCCCCOc1cccc(CC(=O)OCC[N+](CC)(CC)CC)c1 is reported as 22.3% (NCI-H322M; SRB; 10 µM).
With O=C(Nc1ccc(F)cc1)Nc1nc2cc(-c3ccc4ncn(Cc5ccccc5)c(=O)c4c3)ccc2s1 the pIC50 was 5.63 (NCI-H1975; MTT; 72 h).
With CCCCCCCCCCCCCCCCCCOc1ccc(CC(=O)OCC[N+]2(C)CCOCC2)cc1 the inhibition was 3.14% (NCI-H322M; SRB; 10 µM).
The inhibition of O=C(Nc1ccccc1/N=c1\cc(-c2ccc3c(c2)OCCO3)oc2cc(F)ccc12)N1CCOCC1 is reported as 2.35% (NCI-H1975; CCK-8; 1 µM).
For CCCC(=O)Nc1nc2cc(-c3ccc4ncn(Cc5ccccc5)c(=O)c4c3)ccc2s1, the pIC50 was less than 4.70 (NCI-H1975; MTT; 72 h).
With C[C@H](Nc1ccc2c(c1)OCCn1cc(N3C(=O)OC[C@H]3C(F)F)nc1-2)C(N)=O the pEC50 was 6.36 (MKN-1; ATP luminescence; 5 days).
With Cc1nc(Nc2ncc(C(=O)Nc3c(C)cccc3Cl)s2)cc(N2CC[C@H](O)C2)n1 the inhibition was 96% (Pfeiffer; ATP luminescence; 10 µM, 72 h).
For Nc1ccccc1/N=c1\cc(-c2ccc3c(c2)OCO3)oc2ccccc12, the inhibition was 2.1% (NCI-H1975; CCK-8; 1 µM).
For CCCCC(=O)Nc1ncc(-c2ccc3ncn(CCC)c(=O)c3c2)cn1, the pIC50 was 5.54 (NCI-H1975; CCK-8; 72 h).
COc1ccc(C(=O)Nc2nc3cc(-c4ccc5ncn(Cc6ccccc6)c(=O)c5c4)ccc3s2)cc1 has a pIC50 of less than 4.70 (NCI-H1975; MTT; 72 h).
NCC(=O)Nc1ccccc1/N=c1\cc(-c2ccc3c(c2)OCCO3)oc2cc(F)ccc12 has an inhibition of 4.41% (NCI-H1975; CCK-8; 1 µM).
CCCCn1cnc2ccc(-c3ccc(NC(=O)NCc4ccccc4)nc3)cc2c1=O gave a pIC50 of 6.54 (NCI-H1975; CCK-8; 72 h).
With CCCCCCCCCCCCCCCCCCOc1ccccc1CC(=O)OCCC[N+](C)(C)C the inhibition was 15.7% (NCI-H322M; SRB; 10 µM).
NCCC(=O)Nc1ccccc1/N=c1\cc(-c2ccc3nc(N)oc3c2)oc2ccccc12 has an inhibition of 43.6% (NCI-H1975; CCK-8; 1 µM).
The pIC50 of CCCCn1cnc2ccc(-c3ccc(NC(C)=O)nc3)cc2c1=O is reported as less than 5.00 (NCI-H1975; CCK-8; 72 h).
The pIC50 of CC(=O)O[C@H]1C(=O)[C@@]2(C)[C@H]([C@H](OC(=O)c3ccccc3)[C@]3(O)C[C@H](OC(=O)[C@H](O)[C@@H](NC(=O)c4ccccc4)c4ccccc4)C(C)=C1C3(C)C)[C@]1(OC(C)=O)CO[C@@H]1C[C@@H]2O is reported as 7.14 (NCI-H1975; MTT; 72 h).
For CCCCC(=O)Nc1ccc(-c2cnc3ccn(CCC)c(=O)c3c2)cn1, the pIC50 was 5.92 (NCI-H1975; CCK-8; 72 h).
The inhibition of CCCCCCCCCCCCCCCCCCOc1cccc(CC(=O)OCC[N+](C)(C)C)c1 is reported as 0.32% (NCI-H322M; SRB; 10 µM).
For O=C(Nc1ccc(-c2ccc3ncn(Cc4ccccc4)c(=O)c3c2)cn1)C1CCC1, the pIC50 was less than 5.00 (NCI-H1975; CCK-8; 72 h).
For O=C(Nc1cc(C(F)(F)F)cc(C(F)(F)F)c1)Nc1nc2cc(-c3ccc4ncn(Cc5ccccc5)c(=O)c4c3)ccc2s1, the pIC50 was less than 4.70 (NCI-H1975; MTT; 72 h).
With CCCCC(=O)Nc1ccc(-c2ccc3ncn(CC)c(=O)c3c2)cn1 the pIC50 was 6.60 (NCI-H1975; CCK-8; 72 h).
O=C(Nc1ccc(F)cc1)Nc1nc2cc(-c3ccc4ncn(CC5CC5)c(=O)c4c3)ccc2s1 gave a pIC50 of 5.95 (NCI-H1975; MTT; 72 h).
CCCCCCCCCCCCCCCCCCOc1cccc(CC(=O)OCCC[N+](C)(C)C)c1 gave an inhibition of 4.07% (NCI-H322M; SRB; 10 µM).
CCCCn1cnc2ccc(-c3ccc(NC(=O)Nc4ccc(OC(F)(F)F)cc4)nc3)cc2c1=O gave a pIC50 of 6.33 (NCI-H1975; CCK-8; 72 h).
The inhibition of NCCC(=O)Nc1cccc(/N=c2\cc(-c3ccc4c(c3)OCO4)oc3ccccc23)c1 is reported as 2.94% (NCI-H1975; CCK-8; 1 µM).
CCCCC(=O)Nc1ccc(-c2ccc3ncn(CCCF)c(=O)c3c2)cn1 has a pIC50 of 6.85 (NCI-H1975; CCK-8; 72 h).
With Cc1cc(C)cc(NC(=O)Nc2nc3cc(-c4ccc5ncn(Cc6ccccc6)c(=O)c5c4)ccc3s2)c1 the pIC50 was less than 4.70 (NCI-H1975; MTT; 72 h).
COc1ccc2/c(=N/c3ccccc3NC(=O)[C@@H](N)CO)cc(-c3ccc4c(c3)OCCO4)oc2c1 has an inhibition of 1.06% (NCI-H1975; CCK-8; 1 µM).
